Measured values reported in ChEMBL document CHEMBL1649083, “Discovery of novel inhibitors of the NorA multidrug transporter of Staphylococcus aureus” (2011).
Values after ≈ are worked out from the molar mass of the structure shown.

What was measured:
Staphylococcus aureus [1] = assay: Antibacterial activity against Staphylococcus aureus 1199B by microdilution technique; type: functional
Procedure, shortened: (§1)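 MICs run in duplicate by broth microdilution following CLSI guidelines. Ciprofloxacin MICs were also determined with scalar dilutions of freshly prepared test compound solutions in checkerboard combination format. Strain panel: SA-K1902 (norA-), SA-K2378 (norA++), SA-1199 (norA wild-type), SA-1199B (norA++, GrlA A116E) and ATCC 25923 wild-type control.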

[2] = target: T1, Quinolone resistance protein NorA (Staphylococcus aureus) (UniProt P0A0J7); assay: Inhibition of NorA in Staphylococcus aureus 1199B assessed as reduction in ethidium bromide efflux at 50 uM by fluorimetry after 5 mins
T1 sequence (whole entry): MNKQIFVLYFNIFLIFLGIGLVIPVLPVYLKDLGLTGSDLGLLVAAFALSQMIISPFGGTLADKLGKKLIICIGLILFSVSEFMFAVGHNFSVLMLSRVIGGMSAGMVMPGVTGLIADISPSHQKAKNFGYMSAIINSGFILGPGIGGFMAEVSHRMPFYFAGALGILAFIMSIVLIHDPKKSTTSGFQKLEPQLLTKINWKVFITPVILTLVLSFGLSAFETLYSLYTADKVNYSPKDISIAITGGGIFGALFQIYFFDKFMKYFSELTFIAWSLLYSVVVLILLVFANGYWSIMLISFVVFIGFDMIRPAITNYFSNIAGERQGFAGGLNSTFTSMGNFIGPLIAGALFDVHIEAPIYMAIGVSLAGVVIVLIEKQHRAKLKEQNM
Procedure, shortened: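 S. aureus SA-1199B (NorA overexpressing via promoter up-mutation; GrlA A116E), EtBr-loaded cells. EtBr loss measured fluorometrically over a 5 min time course, in duplicate, as mean total efflux. Percent reduction calculated versus efflux without compound. Test compound at 50 μM; increasing concentrations were also run for dose-response profiles.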

Staphylococcus aureus [3] = assay: Antibacterial activity against Staphylococcus aureus 1199B overexpressing wild type NorA and GrlA A116E mutant by microdilution technique; type: functional
Procedure, shortened: (§2)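 Intrinsic MIC of each test compound, run alone, by broth microdilution per CLSI guidelines, in duplicate.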

Staphylococcus aureus [4] = assay: Antibacterial activity against wild type Staphylococcus aureus ATCC 25923 by microdilution technique; type: functional; procedure, shortened: as §2
[5] = target: T1, Quinolone resistance protein NorA (Staphylococcus aureus); assay: Inhibition of NorA in Staphylococcus aureus 1199B expressing GrlA A116E mutant assessed as reduction in ciprofloxacin MIC at 12.5 ug/ml by microdilution technique
Procedure, shortened: (§3)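 Checkerboard combination: fresh scalar dilutions of test compound crossed with ciprofloxacin dilutions. Ciprofloxacin MIC determined by broth microdilution per CLSI guidelines, in duplicate. The result is the fold reduction in ciprofloxacin MIC relative to ciprofloxacin alone, read at the stated test-compound concentration. Reserpine served as reference inhibitor.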

Staphylococcus aureus [6] = assay: Antibacterial activity against Staphylococcus aureus 1199 expressing wild type NorA by microdilution technique
[7] = target: T1, Quinolone resistance protein NorA (Staphylococcus aureus); assay: Inhibition of NorA in Staphylococcus aureus 1199 assessed as reduction in ciprofloxacin MIC by microdilution technique; procedure, shortened: as §3
Staphylococcus aureus [8] = assay: Potentiation of ciprofloxacin MIC against NorA deficient Staphylococcus aureus K1902 by microdilution technique; type: functional; procedure, shortened: as §1
Staphylococcus aureus [9] = assay: Antibacterial activity against Staphylococcus aureus K2378 overexpressing NorA by microdilution technique; type: functional; procedure, shortened: as §2
[10] = target: T1, Quinolone resistance protein NorA (Staphylococcus aureus); assay: Inhibition of NorA in Staphylococcus aureus K2378 assessed as reduction in ciprofloxacin MIC at 12.5 ug/ml by microdilution technique; procedure, shortened: as §3
[11] = target: T1, Quinolone resistance protein NorA (Staphylococcus aureus); assay: Inhibition of NorA in Staphylococcus aureus 1199B expressing GrlA A116E mutant assessed as reduction in ciprofloxacin MIC at 25 ug/ml by microdilution technique
Procedure, shortened: (§4)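 Ciprofloxacin MICs were measured in duplicate by broth microdilution following CLSI guidelines, alone and in checkerboard combination with scalar dilutions of freshly prepared test compound. Potentiation was scored as the reduction in ciprofloxacin MIC. Strains: SA-1199B (NorA overexpressed via promoter up-mutation, plus GrlA A116E) and ATCC 25923 (wild-type control).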

Staphylococcus aureus [12] = assay: Antibacterial activity against NorA deficient Staphylococcus aureus K1902 by microdilution technique; type: functional; procedure, shortened: as §2
[13] = target: T1, Quinolone resistance protein NorA (Staphylococcus aureus); assay: Inhibition of NorA in Staphylococcus aureus K2378 assessed as reduction in ciprofloxacin MIC at 3.13 ug/ml by microdilution technique
Procedure, shortened: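 CLSI broth microdilution checkerboard combining ciprofloxacin with scalar dilutions of freshly prepared test compound, in duplicate, against S. aureus SA-K2378 (NorA-overexpressing; SA-K1902 norA-negative as paired strain). Value is the ciprofloxacin MIC reduction with test compound present at the stated fixed concentration.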

Staphylococcus aureus [14] = assay: Potentiation of ciprofloxacin MIC against wild type Staphylococcus aureus ATCC 25923 by microdilution technique; type: functional; procedure, shortened: as §1
[15] = target: T1, Quinolone resistance protein NorA (Staphylococcus aureus); assay: Inhibition of NorA in Staphylococcus aureus 1199B expressing GrlA A116E mutant assessed as reduction in ciprofloxacin MIC at 1.56 ug/ml by microdilution technique; procedure, shortened: as §3
[16] = target: T1, Quinolone resistance protein NorA (Staphylococcus aureus); assay: Inhibition of NorA in Staphylococcus aureus K2378 assessed as reduction in ciprofloxacin MIC at 1.56 ug/ml by microdilution technique; procedure, shortened: as §3
Staphylococcus aureus [17] = assay: Potentiation of ciprofloxacin MIC against wild type Staphylococcus aureus ATCC 25923 at 3.13 ug/ml by microdilution technique; type: functional; procedure, shortened: as §4
[18] = target: T1, Quinolone resistance protein NorA (Staphylococcus aureus); assay: Inhibition of NorA in Staphylococcus aureus 1199 assessed as reduction in ciprofloxacin MIC at 0.78 ug/ml by microdilution technique
Procedure, shortened: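 Checkerboard combination of ciprofloxacin with freshly prepared test compound in S. aureus SA-1199 (norA wild-type). Ciprofloxacin MIC determined in duplicate by CLSI microdilution in the presence of fixed compound concentrations.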

Structure (SMILES): C[C@@H](NCc1cccc(OCc2ccccc2)c1)[C@@H](O)c1ccccc1
- MIC (Staphylococcus aureus [1]): > 288 µM
- inhibition [2]: 86.6%
- MIC (Staphylococcus aureus [3]): > 100 µg/mL
- MIC (Staphylococcus aureus [4]): 100 µg/mL (≈ 288 µM)
- fold change (FC) [5]: 4
- MIC (Staphylococcus aureus [6]): 100 µg/mL (≈ 288 µM)
- fold change (FC) [7]: 2
- fold change (FC) (Staphylococcus aureus [8]): 2
- MIC (Staphylococcus aureus [9]): 50 µg/mL (≈ 144 µM)
- fold change (FC) [10]: 16
- fold change (FC) [11]: 16
- MIC (Staphylococcus aureus [12]): 100 µg/mL (≈ 288 µM)
- fold change (FC) [13]: 4
- fold change (FC) (Staphylococcus aureus [14]): 2

Structure (SMILES): OC(CNCc1cccc(OCc2ccccc2)c1)c1ccccc1 (configuration not stated)
- inhibition [2]: 88.4%
- fold change (FC) [7]: 4

Structure (SMILES): CC[C@H](C)N1C(=O)S/C(=C/c2ccc(-c3cc(C(=O)O)ccc3Cl)o2)C1=O
- MIC (Staphylococcus aureus [1]): 123 µM (≈ 49.9 µg/mL)
- inhibition [2]: 81%
- MIC (Staphylococcus aureus [3]): 50 µg/mL (≈ 123 µM)
- MIC (Staphylococcus aureus [4]): 50 µg/mL (≈ 123 µM)
- fold change (FC) [5]: 8
- MIC (Staphylococcus aureus [6]): 25 µg/mL (≈ 61.6 µM)
- fold change (FC) [7]: 2
- fold change (FC) (Staphylococcus aureus [8]): 2
- MIC (Staphylococcus aureus [9]): 50 µg/mL (≈ 123 µM)
- fold change (FC) [10]: 32
- MIC (Staphylococcus aureus [12]): 50 µg/mL (≈ 123 µM)
- fold change (FC) [13]: 32
- fold change (FC) (Staphylococcus aureus [14]): 2

Structure (SMILES): Cn1cccc1-c1nc2cc(NC(=O)c3ccccc3)ccc2[nH]1
- inhibition [2]: 94.3%
- fold change (FC) [7]: 4

Structure (SMILES): CC[C@H]1CCc2nc(SCc3ccc(C(=O)O)cc3)c(C#N)c(C(F)(F)F)c2C1
- MIC (Staphylococcus aureus [1]): 15 µM (≈ 6.31 µg/mL)
- inhibition [2]: 71.7%
- MIC (Staphylococcus aureus [3]): 6.25 µg/mL (≈ 14.9 µM)
- MIC (Staphylococcus aureus [4]): 6.25 µg/mL (≈ 14.9 µM)
- MIC (Staphylococcus aureus [6]): 12.5 µg/mL (≈ 29.7 µM)
- fold change (FC) [7]: 2
- fold change (FC) (Staphylococcus aureus [8]): 2
- MIC (Staphylococcus aureus [9]): 6.25 µg/mL (≈ 14.9 µM)
- fold change (FC) [15]: 2
- MIC (Staphylococcus aureus [12]): 6.25 µg/mL (≈ 14.9 µM)
- fold change (FC) [16]: 16
- fold change (FC) (Staphylococcus aureus [14]): 2

Structure (SMILES): Cc1ccc(S(=O)(=O)Nc2ccc3[nH]c(-c4cccn4C)nc3c2)cc1
- MIC (Staphylococcus aureus [1]): > 273 µM
- inhibition [2]: 88.2%
- MIC (Staphylococcus aureus [3]): > 100 µg/mL
- MIC (Staphylococcus aureus [4]): > 100 µg/mL
- MIC (Staphylococcus aureus [6]): > 100 µg/mL
- MIC (Staphylococcus aureus [9]): > 100 µg/mL
- fold change (FC) (Staphylococcus aureus [17]): 8
- MIC (Staphylococcus aureus [12]): > 100 µg/mL
- fold change (FC) [18]: 8
